Source: PubChem (Broad Institute)
PGC1a acetyl inh: modulators of PGC1a acetylation. U2OS PGC1a acetylation, AlphaScreen anti-acetyl-lysine; with virally co-expressed GCN5 acetyltransferase. inhibition, % at 15.6 µM. 0.17% of 350,000 active. AID 651687;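 active = every replicate shows inhibition of at least 40%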;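 also: 0% = neutral control wells and 100% = positive control wells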
EWS-Fli block: blocks EWS/Fli oncoprotein-driven transcription; A673 NR0B1-luciferase reporter, viability-normalised; inhibition, % at 12.6 µM; 0.67% of 350,000 active; AID 651661;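 active = mean inhibition of at least 50% after viability correction, with every replicate also passing that limit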;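 also: firefly luciferase signal divided by Alamar Blue viability fluorescence both relative to DMSO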
PAX8 reporter: lowers PAX8-driven luciferase in RMG-I cells | 1.2% of 360,000 active | RMG-I TPO-luciferase reporter, SteadyGlo, 24 h | inhibition, % at 12.6 µM;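 active = mean replicate inhibition at least 60% with every replicate also reaching 60%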;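 also: luciferase light reporting Pax8 driven TPO promoter activity; plate controls were median of neutral control wells for no effect and mitoxantrone controls for full effect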
XiGFP reactiv: reactivates the inactive X chromosome in mouse fibroblasts; 0.055% of 360,000 active; activation, % at 7.58 µM; XiGFP mouse fibroblasts, % GFP-positive cells imaging, 3 d; cells co-treated with 5-aza-dC sensitizer; scaled so ellipticine positive control = 100%;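 active = mean normalized replicate activation at least 10% and every replicate at or above 10%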;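 also: 0% = median of on-plate neutral control wells and 100% = ellipticine 6 µM median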
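System: 68-5-11 XiGFP fibroblast line | Buffer or medium: DMEM containing 5-aza-dC | Compound: Single point | Times: Compounds 3 days, fix/stain 15 min at room temperature | Benchmarks: Positive control ellipticine, 6 µM final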
MLL AF4-AF9 inh: inhibitors of human MLL-AF4/AF9 interaction; P42568; AlphaScreen, biotin-AF4 peptide binding to FLAG-AF9; inhibition, % at 10 µM; 0.47% of 350,000 active; AID 651704;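 active = every replicate reaching a set inhibition limit, whatever the replicate mean, cut at about 25% in these data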;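 also: 0% = plate neutral control median and 100% = total signal loss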
Target sequence (P42568 whole entry, looked up): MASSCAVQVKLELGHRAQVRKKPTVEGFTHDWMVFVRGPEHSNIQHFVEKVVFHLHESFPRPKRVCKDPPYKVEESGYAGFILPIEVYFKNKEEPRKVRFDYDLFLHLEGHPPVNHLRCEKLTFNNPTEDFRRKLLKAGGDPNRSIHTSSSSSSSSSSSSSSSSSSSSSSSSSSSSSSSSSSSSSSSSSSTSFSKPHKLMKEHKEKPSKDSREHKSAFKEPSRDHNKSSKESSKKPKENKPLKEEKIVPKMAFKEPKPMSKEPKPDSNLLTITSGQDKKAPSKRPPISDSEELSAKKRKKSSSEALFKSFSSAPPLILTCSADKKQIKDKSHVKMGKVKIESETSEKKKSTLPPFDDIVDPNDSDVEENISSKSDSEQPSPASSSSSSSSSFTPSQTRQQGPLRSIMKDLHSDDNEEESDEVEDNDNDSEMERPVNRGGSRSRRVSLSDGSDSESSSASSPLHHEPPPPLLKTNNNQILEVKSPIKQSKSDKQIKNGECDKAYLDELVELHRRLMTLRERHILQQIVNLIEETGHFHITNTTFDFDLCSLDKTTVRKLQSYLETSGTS
INS-1E GSIS act: GLuc luminescence reporter in INS-1E cells, primary screen for activators of glucose-dependent secretion of insulin | activation, % at 16.6 µM | 0.61% of 370,000 active | INS-1E GLuc reporter insulin secretion, 2-3 h | AID 743287;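 active = lowest replicate activation of at least 40%, so every replicate reaches that level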;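 also: 0% = median of neutral control wells and 100% = median of IBMX positive control wells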
Numbers without * were called inactive; ? = inconclusive; nt = not tested or not shown; ! = not confirmed by another sample. The list is not random: actives were taken first. Their share in the collection is about 2.1%.

SMILES | PGC1a acetyl inh | EWS-Fli block | PAX8 reporter | XiGFP reactiv | MLL AF4-AF9 inh | INS-1E GSIS act
Cn1c(/C=C/c2ccccc2)nc2ccccc21 | nt | 59* | 79* | 0 | 10 | -4
COc1ccc(S(=O)(=O)Nc2ccc3c(c2)CC(=O)N([C@@H](C)CO)C[C@@H](C)[C@@H](CN(C)S(=O)(=O)c2ccc(OC)cc2)O3)cc1 | -8 | 10 | 1 | 3 | 3 | -6
C[C@@H]1CCCCO[C@@H](CN(C)C(=O)Nc2cccc3ccccc23)[C@@H](C)CN([C@@H](C)CO)C(=O)c2cc(NC(=O)Nc3ccc(C(F)(F)F)cc3)ccc2O1 | 1 | 2 | nt | 0 | -3 | 8
COc1ccc2nc(C)cc(Nc3ccc(N4CCN(C)CC4)cc3)c2c1 | 6 | 80* | 59 | 0 | 15 | 18
O=C(NCC1CC1)Nc1ccccc1F | 83* | -33 | -30 | 0 | -8 | 4
CCCN1C[C@H](C)[C@H](OC)CN(C)C(=O)c2cc(NC(=O)c3cccc(F)c3)ccc2OC[C@H]1C | -17 | 0 | nt | 0 | -1 | 3
COCC(=O)Nc1ccc2c(c1)[C@@H]1C[C@@H](CC(=O)N3CCCCC3)O[C@@H](CO)[C@@H]1O2 | -2 | 3 | 8 | 0 | nt | -4
C[C@@H]1CN([C@@H](C)CO)C(=O)Cc2cc(NC(=O)CCCN(C)C)ccc2O[C@H]1CN(C)S(C)(=O)=O | 6 | 1 | -14 | -1 | -2 | 3
CCOc1ccc(NC(=O)c2cnccn2)cc1 | -4 | nt | nt | nt | nt | nt
Cc1ccc(S(=O)(=O)n2cc(-c3ccccc3)c3ccccc32)cc1 | -14 | 60* | 52 | 1 | -1 | 12
C[C@H]1CN([C@@H](C)CO)C(=O)Cc2cc(NC(=O)Cc3cn(C)c4ccccc34)ccc2O[C@@H]1CN(C)S(=O)(=O)c1cccs1 | 6 | -4 | -2 | 0 | -1 | 9
Fc1cccc(CN2[C@@H]3CNC[C@H]2C3c2ccc(-c3ccncc3)cc2)c1 (some centres undefined) | 0 | 25 | -3 | 0 | 30*! | -7
C/C=C/c1ccc([C@@H]2[C@H](CO)N(C(C)=O)[C@H]2CNC(=O)c2ccncc2)cc1 | 10 | -11 | -4 | 0 | 2 | -7
CC(C)C(=O)Nc1ccc2c(c1)C(=O)N(C)[C@@H]1CC[C@H](CC(=O)NCC3CC3)O[C@H]1CO2 | 4 | -16 | -3 | 0 | -3 | 6
O=C(C[C@H]1CC[C@@H]2[C@H](COC[C@H](O)CN2C(=O)c2ccccc2)O1)NC1Cc2ccccc2C1 | 9 | 1 | -10 | 0 | -1 | -7
CCn1c(/C=C/c2c(C)n(CC)c3ccccc23)nc2ccccc2c1=O | nt | -15 | 72* | 1 | -17 | nt
N#C[C@H]1[C@@H](c2ccc(C#CC3CCCCC3)cc2)[C@H](CO)N1S(=O)(=O)c1ccccc1 | -10 | 9 | 27 | 0 | 1 | 12
CC(C)[C@H](NC(=O)c1ccccc1)C(=O)OCC(=O)c1ccc2c(c1)NC(=O)CO2 | 2 | nt | -7 | nt | nt | nt
C[C@@H]1CN([C@H](C)CO)C(=O)c2cc(NC(=O)Nc3ccc(C(F)(F)F)cc3)ccc2O[C@@H](C)CCCCO[C@H]1CN(C)S(=O)(=O)c1ccccc1 | -4 | 12 | 96* | 0 | 1 | 15
COc1cccc(-c2ocnc2C(=O)Nc2ccc(N3CCOCC3)cc2N2CCOCC2)c1 | 2 | -7 | 6 | 0 | 35* | 0
O=C1CSC(c2cccc(O)c2)N1Cc1ccccc1 (centres undefined) | nt | 13 | 7 | 0 | 2 | 42*
CCOC(=O)N1CCN(C(=O)C2CCN(C(=O)c3ccccc3C)CC2)CC1 | -25 | 25 | 51 | 1 | -1 | 106*
O=C(C[C@@H]1CC[C@H]2[C@@H](COC[C@@H](O)CN2Cc2ccc(Oc3ccccc3)cc2)O1)N1CCc2ccccc2C1 | -17 | 44 | 80* | nt | 9 | nt
CCOc1ccc(Nc2oc(-c3ccco3)nc2C#N)cc1 | -10 | nt | nt | nt | nt | nt
O=C(C1CC1)N1CC2(C1)[C@H](c1ccccc1)[C@@H](CO)N2CC1CCCC1 | -10 | 6 | -8 | 0 | -3 | 11
SMILES | PGC1a acetyl inh | EWS-Fli block | PAX8 reporter | XiGFP reactiv | MLL AF4-AF9 inh | INS-1E GSIS act
CCN(CC)CCN1C(=O)/C(=C\c2ccc(Cl)c([N+](=O)[O-])c2)SC1=Nc1ccc(OC)cc1 | nt | 60* | 54 | 0 | 19 | -13
COc1ccc(NC(=O)c2sc3nc(N4CCOCC4)c4c(c3c2N)CC(C)(C)OC4)c(OC)c1 | -1 | 44 | -15 | 0 | -3 | 127*
O=C(C[C@H]1C[C@@H]2c3cc(NS(=O)(=O)c4ccc(F)cc4)ccc3O[C@@H]2[C@H](CO)O1)NCc1ccc(-c2ccccc2)cc1 | 0 | 4 | 65* | 0 | 0 | -19
O=C(N/N=C/c1ccccc1)c1[nH]c2ccc(Br)cc2c1-c1ccccc1 | nt | 76* | 13 | 1 | -6 | 18
CC(/C=N/NC(=O)c1cc(-c2ccc(Cl)cc2)nc2ccccc12)=C\c1ccco1 | ? | nt | 87* | nt | nt | 11
C[C@@H]1CCCCO[C@@H](CN(C)C(=O)Nc2ccccc2)[C@@H](C)CN([C@@H](C)CO)C(=O)c2cc(NC(=O)Nc3cccc4ccccc34)ccc2O1 | -7 | 18 | nt | 1 | -2 | 3
CC(C)NC(=O)N[C@H]1CC[C@@H](CCNC(=O)C2CCOCC2)O[C@@H]1CO | 7 | -6 | -5 | 0 | -3 | 0
C[C@H](CO)N1C[C@H](C)[C@H](CN(C)Cc2ccccc2)OCCCC[C@H](C)Oc2ccc(NS(=O)(=O)c3ccc(Cl)cc3)cc2C1=O | -7 | 9 | 66* | 0 | 11 | -10
Cc1cccc(-c2ccc(C3[C@@H]4CN(C(=O)Nc5ccc(F)cc5)C[C@H]3N4)cc2)c1 (some centres undefined) | 0 | -6 | 95*! | 0 | 3 | -4
OC(CSc1ccccn1)CC(O)c1ccccc1 (centres undefined) | 11 | -6 | -26 | nt | 0 | nt
CC1CC(C)C[N+](=C2C=C(N3CCCC3)CC(C)(C)C2)C1 (centres undefined) | nt | 48 | 75* | 0 | -3 | -58
C[C@@H]1CN([C@@H](C)CO)S(=O)(=O)c2ccc(C3=CCCCC3)cc2O[C@@H]1CN(C)Cc1cccnc1 | -2 | 8 | nt | 0 | 10 | -1
COCC(=O)N1CCC2(CC1)CN(C(=O)NC1CCCC1)[C@H](CO)c1c2c2ccc(OC)cc2n1C | 12 | -2 | 4 | 0 | -2 | 13
